Blank lines part the entries; values can stand above or below the molecule they belong to.
Assays:
Format in all cases: functional
[1] = Growth inhibition of human RPMI8266 cells
Summary of the method: (§1)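 Five-dose testing was run within the NCI (Bethesda) in vitro Anticancer Screen Program on a panel of 53 human tumour cell lines from nine cancer types. Growth inhibition is reported as GI50.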

K562 = assay: Growth inhibition of human K562 cells; summary of the method: as §1
A549 = assay: Growth inhibition of human A549 cells; summary of the method: as §1
EKVX = assay: Growth inhibition of human EKVX cells; summary of the method: as §1
HOP-62 = assay: Growth inhibition of human HOP62 cells; summary of the method: as §1
HOP-92 = assay: Growth inhibition of human HOP92 cells; summary of the method: as §1
NCI-H226 = assay: Growth inhibition of human NCI-H226 cells; summary of the method: as §1
NCI-H23 = assay: Growth inhibition of human NCI-H23 cells; summary of the method: as §1
NCI-H322M = assay: Growth inhibition of human NCI-H322M cells; summary of the method: as §1
NCI-H460 = assay: Growth inhibition of human NCI-H460 cells; summary of the method: as §1
NCI-H522 = assay: Growth inhibition of human NCI-H522 cells; summary of the method: as §1
COLO 205 = assay: Growth inhibition of human COLO205 cells; summary of the method: as §1
HCC 2998 = assay: Growth inhibition of human HCC2998 cells; summary of the method: as §1
HCT-116 = assay: Growth inhibition of human HCT116 cells; summary of the method: as §1
HCT-15 = assay: Growth inhibition of human HCT15 cells; summary of the method: as §1
HT-29 = assay: Growth inhibition of human HT-29 cells; summary of the method: as §1
KM12 = assay: Growth inhibition of human KM12 cells; summary of the method: as §1
SW-620 = assay: Growth inhibition of human SW620 cells
Summary of the method: (§2)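 Compounds that passed a preliminary screen were tested at five doses in the NCI (Bethesda) in vitro Anticancer Screen Program against a 53-line human tumour panel spanning leukemia, lung, colon, CNS, melanoma, ovarian, renal, prostate and breast. Growth inhibition is reported as GI50.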

SF-268 = assay: Growth inhibition of human SF268 cells; summary of the method: as §1
SF-295 = assay: Growth inhibition of human SF295 cells; summary of the method: as §1
SF-539 = assay: Growth inhibition of human SF539 cells; summary of the method: as §1
SNB-19 = assay: Growth inhibition of human SNB19 cells; summary of the method: as §2
SNB-75 = assay: Growth inhibition of human SNB75 cells; summary of the method: as §2
U-251 = assay: Growth inhibition of human U251 cells; summary of the method: as §2
A498 = assay: Growth inhibition of human A498 cells; summary of the method: as §1
786-0 = assay: Growth inhibition of human 786-0 cells; summary of the method: as §1
ACHN = assay: Growth inhibition of human ACHN cells; summary of the method: as §1
CAKI-1 = assay: Growth inhibition of human Caki1 cells; summary of the method: as §1
RXF 393 = assay: Growth inhibition of human RXF393 cells; summary of the method: as §1
SN12C = assay: Growth inhibition of human SN12C cells; summary of the method: as §2
TK-10 = assay: Growth inhibition of human TK10 cells; summary of the method: as §2
UO-31 = assay: Growth inhibition of human UO31 cells; summary of the method: as §2
OVCAR-3 = assay: Growth inhibition of human OVCAR-3 cells; summary of the method: as §1
OVCAR-4 = assay: Growth inhibition of human OVCAR4 cells; summary of the method: as §1
OVCAR-5 = assay: Growth inhibition of human OVCAR5 cells; summary of the method: as §1
OVCAR-8 = assay: Growth inhibition of human OVCAR8 cells; summary of the method: as §1
NCI/ADR-RES = assay: Growth inhibition of human NCI/ADR-RES cells; summary of the method: as §1
SK-OV-3 = assay: Growth inhibition of human SKOV3 cells; summary of the method: as §2
MCF7 [2] = assay: Growth inhibition of human MCF7 cells; summary of the method: as §1
MDA-MB-231 = assay: Growth inhibition of human MDA-MB-231 cells; summary of the method: as §1
[3] = Growth inhibition of human Hs 578T cells; summary of the method: as §1
BT-549 = assay: Growth inhibition of human BT549 cells; summary of the method: as §1
T47D = assay: Growth inhibition of human T47D cells; summary of the method: as §2
LOX IMVI = assay: Growth inhibition of human LOXIMVI cells; summary of the method: as §1
Malme-3M = assay: Growth inhibition of human MALME-3M cells; summary of the method: as §1
M14 = assay: Growth inhibition of human M14 cells; summary of the method: as §1
MDA-MB-435 = assay: Growth inhibition of human MDA-MB-435 cells; summary of the method: as §1
SK-MEL-2 = assay: Growth inhibition of human SK-MEL-2 cells; summary of the method: as §1
SK-MEL-28 = assay: Growth inhibition of human SK-MEL-28 cells; summary of the method: as §1
SK-MEL-5 = assay: Growth inhibition of human SK-MEL-5 cells; summary of the method: as §1
UACC-257 = assay: Growth inhibition of human UACC257 cells; summary of the method: as §2
UACC-62 = assay: Growth inhibition of human UACC62 cells; summary of the method: as §2
MCF7 [4] = assay: Cell cycle arrest in human MCF7 cells assessed as accumulation at G0 phase at 10 uM after 24 hrs by FACS analysis
Summary of the method: (§3)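 MCF-7 breast carcinoma cells were exposed to 10 µM test compound for 24 h, with DMSO as the vehicle control. Cell-cycle distribution was read by FACS as the percentage of cells in G0, G1, S and G2/M.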

MCF7 [5] = assay: Cell cycle arrest in human MCF7 cells assessed as accumulation at G1 phase at 10 uM after 24 hrs by FACS analysis; summary of the method: as §3
MCF7 [6] = assay: Cell cycle arrest in human MCF7 cells assessed as accumulation at S phase at 10 uM after 24 hrs by FACS analysis; summary of the method: as §3
MCF7 [7] = assay: Cell cycle arrest in human MCF7 cells assessed as accumulation at G2/M phase at 10 uM after 24 hrs by FACS analysis; summary of the method: as §3
MCF7 [8] = assay: Cell cycle arrest in human MCF7 cells assessed as accumulation at G0 phase at 30 uM after 24 hrs by FACS analysis
Summary of the method: (§4)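 MCF-7 cells were treated at 30 µM for 24 h alongside a DMSO control. Fractions in G0, G1, S and G2/M phases were measured by FACS, and values are means of three experiments.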

MCF7 [9] = assay: Cell cycle arrest in human MCF7 cells assessed as accumulation at G1 phase at 30 uM after 24 hrs by FACS analysis; summary of the method: as §4
MCF7 [10] = assay: Cell cycle arrest in human MCF7 cells assessed as accumulation at S phase at 30 uM after 24 hrs by FACS analysis; summary of the method: as §4
MCF7 [11] = assay: Cell cycle arrest in human MCF7 cells assessed as accumulation at G2/M phase at 30 uM after 24 hrs by FACS analysis; summary of the method: as §4
PC-3 = assay: Growth inhibition of human PC3 cells; summary of the method: as §1

GI50 (K562): 0.4 µM
GI50 (A549): 3.55 µM
GI50 (NCI-H226): 2.31 µM
GI50 (NCI-H23): 2.78 µM
GI50 (NCI-H322M): 2.52 µM
GI50 (NCI-H460): 2.41 µM
GI50 (NCI-H522): 1.65 µM
GI50 (COLO 205): 2.29 µM
GI50 (HCC 2998): 13.7 µM
GI50 (HCT-116): 1.23 µM
GI50 (HCT-15): 2.33 µM
GI50 (HT-29): 1.9 µM
GI50 (SW-620): 1.62 µM
GI50 (U-251): 0.58 µM
GI50 (786-0): 1.57 µM
GI50 (ACHN): 1.84 µM
GI50 (OVCAR-3): 1.56 µM
GI50 (OVCAR-4): 2.21 µM
GI50 (OVCAR-5): 2.19 µM
GI50 (OVCAR-8): 0.99 µM
GI50 (SK-OV-3): 4.21 µM
GI50 (MCF7 [2]): 1.27 µM
GI50 (MDA-MB-231): 3.35 µM
GI50 (BT-549): 1.45 µM
GI50 (T47D): 1.92 µM
GI50 (MDA-MB-435): 2.06 µM
GI50 (SK-MEL-2): 2.07 µM
GI50 (SK-MEL-28): 3.64 µM
GI50 (SK-MEL-5): 1.53 µM
Structure (SMILES): O=C(/C=C/c1cccc(O)c1)c1cccc(-n2cc(-c3ccc(Cl)cc3)[nH]c2=O)c1
GI50 [1]: 1.55 µM
GI50 (EKVX): 2.4 µM
GI50 (HOP-62): 2.36 µM
GI50 (HOP-92): 1.6 µM
GI50 (KM12): 1.34 µM
GI50 (SF-268): 1.78 µM
GI50 (SF-295): 1.79 µM
GI50 (SF-539): 1.68 µM
GI50 (SNB-19): 1.92 µM
GI50 (SNB-75): 1.46 µM
GI50 (A498): 3.71 µM
GI50 (CAKI-1): 1.72 µM
GI50 (RXF 393): 1.51 µM
GI50 (SN12C): 1.95 µM
GI50 (TK-10): 2.83 µM
GI50 (UO-31): 0.55 µM
GI50 (NCI/ADR-RES): 2.2 µM
GI50 [3]: 4 µM
GI50 (LOX IMVI): 1.57 µM
GI50 (Malme-3M): 1.83 µM
GI50 (M14): 2.01 µM
GI50 (UACC-257): 4.07 µM
GI50 (UACC-62): 1.85 µM
Activity (MCF7 [4]): 3.1%
Activity (MCF7 [5]): 59.35%
Activity (MCF7 [6]): 13.92%
Activity (MCF7 [7]): 23.63%
Activity (MCF7 [8]): 17.17%
Activity (MCF7 [9]): 58.33%
Activity (MCF7 [10]): 13.7%
Activity (MCF7 [11]): 10.8%

GI50 (K562): 2.35 µM
GI50 (A549): 4.14 µM
GI50 (NCI-H226): 4.1 µM
GI50 (NCI-H23): 2.85 µM
GI50 (NCI-H322M): 8.2 µM
GI50 (NCI-H460): 3.23 µM
GI50 (NCI-H522): 3.48 µM
GI50 (COLO 205): 6.61 µM
GI50 (HCC 2998): 2.32 µM
GI50 (HCT-116): 1.93 µM
GI50 (HCT-15): 3.15 µM
GI50 (HT-29): 3.84 µM
GI50 (SW-620): 2.5 µM
GI50 (U-251): 3.45 µM
GI50 (786-0): 4.53 µM
GI50 (ACHN): 3.4 µM
GI50 (PC-3): 3.05 µM
GI50 (OVCAR-3): 2.7 µM
GI50 (OVCAR-4): 6.08 µM
GI50 (OVCAR-5): 3.38 µM
GI50 (OVCAR-8): 4.97 µM
GI50 (SK-OV-3): 4.77 µM
GI50 (MCF7 [2]): 3.18 µM
GI50 (MDA-MB-231): 5.25 µM
GI50 (BT-549): 4.57 µM
GI50 (T47D): 3.6 µM
GI50 (MDA-MB-435): 3.35 µM
GI50 (SK-MEL-2): 5.54 µM
GI50 (SK-MEL-28): 2.03 µM
GI50 (SK-MEL-5): 2.63 µM
Structure (SMILES): COc1ccc(-c2cn(-c3cccc(C(=O)/C=C/c4ccc(O)c(OC)c4)c3)c(=O)[nH]2)cc1
GI50 [1]: 1.35 µM
GI50 (EKVX): 13.4 µM
GI50 (HOP-62): 5.15 µM
GI50 (HOP-92): 2.96 µM
GI50 (KM12): 1.77 µM
GI50 (SF-268): 3.4 µM
GI50 (SF-295): 13.9 µM
GI50 (SF-539): 2.25 µM
GI50 (SNB-19): 5.84 µM
GI50 (SNB-75): 4.73 µM
GI50 (A498): 3.72 µM
GI50 (CAKI-1): 4.99 µM
GI50 (RXF 393): 5.85 µM
GI50 (SN12C): 4.11 µM
GI50 (TK-10): 6.08 µM
GI50 (UO-31): 5.19 µM
GI50 (NCI/ADR-RES): 2.56 µM
GI50 [3]: 4.25 µM
GI50 (LOX IMVI): 2.44 µM
GI50 (Malme-3M): 4.42 µM
GI50 (M14): 5.14 µM
GI50 (UACC-257): 13.3 µM
GI50 (UACC-62): 3.96 µM
Activity (MCF7 [4]): 2.16%
Activity (MCF7 [5]): 57.66%
Activity (MCF7 [6]): 14%
Activity (MCF7 [7]): 26.18%
Activity (MCF7 [8]): 20.5%
Activity (MCF7 [9]): 54.5%
Activity (MCF7 [10]): 16%
Activity (MCF7 [11]): 9%

From ChEMBL document CHEMBL1208778, “Synthesis and anti-cancer activity of chalcone linked imidazolones” (2010)
